Sampled rows, rich in hits. Any-hit rate of the full collection: about 2.3%.
Mcl1 Noxa PPI = Mcl-1/Noxa binding inhibitors, primary screen, biochemical, TR-FRET, 1536-well; Induced myeloid leukemia cell differentiation protein Mcl-1 (Homo sapiens), Q07820; TR-FRET Mcl-1/Noxa peptide binding, 2 h; inhibition, % at 21.7 µM; 220,000 compounds, 1.5% hits;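 active = compounds that cut the protein-peptide binding signal by more than 50% relative to plate controls in a single-dose test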;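 note: His-tagged Mcl-1 with rhodamine Noxa BH3 peptide and terbium anti-His antibody; 0% = Mcl-1 plus Noxa peptide wells and 100% = peptide-only wells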
Mcl1 Bid PPI = Mcl-1/Bid binding inhibitors, primary screen, biochemical, TR-FRET, 1536-well; Induced myeloid leukemia cell differentiation protein Mcl-1 (Homo sapiens), Q07820; TR-FRET Mcl-1/Bid-Dy647 peptide binding; inhibition, % at 21.7 µM; 220,000 compounds, 0.97% hits; AID 1021, 2008;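 active = compounds that cut the binding signal by more than half at the single screening dose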;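 note: His-tagged Mcl-1 with europium anti-His antibody binding Bid BH3 peptide; 0% = Mcl-1 plus peptide wells and 100% = peptide-only wells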
Pemphigus Ab inh = inhibitors of pemphigus antibody binding to DSG3, primary screen, biochemical, bead-based, flow cytometry, scFv-GFP; Desmoglein-3 (Homo sapiens), P32926; DSG3-coupled beads, scFv-anti-DSG3-GFP binding; active compounds read low; binding (percent of control), % at 10 µM; 310,000 compounds, 0.48% hits; AID 588358, 2011;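 active = binding more than 3 SD below its plate's average and above zero; inconclusive = below that plate limit but binding exactly zero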;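 note: hits lower antibody fragment binding to DSG3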
Target sequence (P32926 whole entry, looked up, the tested form may be a part): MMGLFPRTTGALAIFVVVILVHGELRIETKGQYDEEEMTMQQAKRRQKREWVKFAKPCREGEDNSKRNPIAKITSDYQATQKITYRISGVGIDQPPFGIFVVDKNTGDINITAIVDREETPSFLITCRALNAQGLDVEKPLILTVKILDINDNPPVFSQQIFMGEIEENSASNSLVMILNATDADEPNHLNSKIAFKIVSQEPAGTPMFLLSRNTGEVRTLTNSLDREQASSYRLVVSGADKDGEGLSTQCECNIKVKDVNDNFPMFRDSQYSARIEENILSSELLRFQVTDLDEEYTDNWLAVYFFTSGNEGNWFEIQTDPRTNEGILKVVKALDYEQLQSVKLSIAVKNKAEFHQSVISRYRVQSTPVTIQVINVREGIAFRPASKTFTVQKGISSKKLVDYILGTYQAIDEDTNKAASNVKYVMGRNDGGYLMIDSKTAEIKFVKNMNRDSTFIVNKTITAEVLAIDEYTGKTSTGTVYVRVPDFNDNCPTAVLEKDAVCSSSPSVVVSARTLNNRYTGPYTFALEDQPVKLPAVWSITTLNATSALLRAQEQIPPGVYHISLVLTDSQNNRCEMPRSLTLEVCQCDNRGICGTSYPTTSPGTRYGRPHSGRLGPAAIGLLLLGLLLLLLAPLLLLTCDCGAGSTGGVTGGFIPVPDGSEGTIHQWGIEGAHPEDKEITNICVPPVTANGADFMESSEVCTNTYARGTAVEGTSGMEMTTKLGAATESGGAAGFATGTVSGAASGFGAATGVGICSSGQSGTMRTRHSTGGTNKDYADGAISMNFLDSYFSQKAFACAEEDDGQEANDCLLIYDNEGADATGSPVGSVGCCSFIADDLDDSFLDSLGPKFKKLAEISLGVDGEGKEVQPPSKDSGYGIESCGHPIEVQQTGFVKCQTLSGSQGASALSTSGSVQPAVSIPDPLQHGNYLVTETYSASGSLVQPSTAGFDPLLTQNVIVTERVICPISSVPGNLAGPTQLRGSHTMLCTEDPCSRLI
Mcl-1 Bim block = inhibitors of Bim peptide binding to Mcl-1, primary screen, biochemical, bead-based flow cytometry, multiplex. Induced myeloid leukemia cell differentiation protein Mcl-1 (Homo sapiens), Q07820. Bim peptide-Mcl-1 binding. inhibition, % at 10 µM. 190,000 compounds, 0.1% hits; in the data active = inhibition above about 40%;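 note: 0% = no compound tracer wells and 100% = peptide blocker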
T cell modulator = modulators of CD8 T cell-vesicle binding, primary screen, mouse 2C CD8+ T cells, flow cytometry; 2C CD8+ T cell-vesicle binding; active compounds read low; response (vesicle binding), % at 7 µM; 330,000 compounds, 0.068% hits;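 active = response, share of CD8 T cells binding vesicles, and their 90th percentile fluorescence all below set limits, cut at about 80% in these data, passing the limit was not always enough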;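 note: values below 100% mean blocked vesicle binding to the CD8+ T cells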
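System: murine 2C transgenic CD8+ T lymphocytes; also added: QL9-loaded Drosophila micro-vesicles; times: binding 1.5 h at 37 °C; measured by: flow cytometry, PE anti-B7-1 (FL2) versus Alexa647 anti-CD8 (FL8), PFA-fixed; control set: Peptide-free naked vesicles (low) and QL9 vesicles with 0.7% DMSO vehicle (high)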
MCL1 BIM primary = inhibitors of MCL1 binding to BIM-BH3, primary screen, biochemical, fluorescence polarization. Induced myeloid leukemia cell differentiation protein Mcl-1 (Homo sapiens), Q07820. inhibition, % at 10.9 µM. 320,000 compounds, 0.68% hits. GST-MCL1 / FITC-Bim-BH3 fluorescence polarization;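 active = inhibition above the mean inhibition of all tested compounds plus 3 SD, set per campaign, cut at about 40% in these data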;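 note: 0% = DMSO wells and 100% = unlabeled Bim-BH3 peptide control; higher means more loss of mP so more displacement of Bim peptide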
The depositor's hits bear a star; ? = inconclusive; . = no result given.

SMILES	Mcl1 Noxa PPI	Mcl1 Bid PPI	Pemphigus Ab inh	Mcl-1 Bim block	T cell modulator	MCL1 BIM primary
O=C(Cn1ncn2c(cc3ccccc32)c1=O)NCc1ccco1	69*	-13	97	-5	342	8
O=S(=O)(c1ccc(Br)cc1)c1nc(-c2ccco2)oc1NCCCn1ccnc1	.	.	106	.	.	.
COc1ccc(NC(=O)CSc2nccn2Cc2ccccc2)c(OC)c1	.	.	.	.	226	4
CCc1ccc(OCC(=O)Nc2ccc3c(c2)OCCO3)cc1	.	.	108	.	61	3
OC(Cc1ccnc2ccccc12)C(Cl)(Cl)Cl (centres undefined)	.	.	90	.	.	.
COc1ccc(NC(=O)NCCCN2CCC(Cc3ccccc3)CC2)cc1	52*	-9	98	.	141	5
Cc1cc(=O)[nH]c(N/N=C/C2=C(N3CCOCC3)C(=C\c3ccc(Cl)cc3)/CC2)n1	56*	32	98	-3	796	-10
COc1cccc(C(=Cc2ccc([N+](=O)[O-])cc2)C(=O)O)c1	.	.	105	.	.	.
Cc1c(C(=O)Oc2ccc(-c3cnc4ccccc4n3)cc2)cccc1[N+](=O)[O-]	67*	50	111	-8	160	17
NC1=NC(=Nc2cccc(S(N)(=O)=O)c2)c2ccccc21	7	-11	90	.	73	5
O=C1N=c2ccccc2=C1c1sc(=S)n(NC(=O)c2cccc(O)c2)c1O	21	-18	95	-5	.	.
COC(=O)c1ccccc1NS(=O)(=O)c1ccc(O)c(C(=O)O)c1	27	24	104	0	321	-9
COc1cc(NC(=O)c2cccc(NC3=NC4CS(=O)(=O)CC4S3)c2)cc(OC)c1OC (centres undefined)	.	.	107	.	456	-1
CC1=CC(=Nc2c(C)n(C)n(-c3ccccc3)c2=O)C=C(C)C1=O	-4	-34	109	-2	290	3
CN(C(=O)COC(=O)C1CCN(S(=O)(=O)c2ccc3c(c2)OCCO3)CC1)C1CCCCC1	.	.	104	.	146	-10
COc1ccc(/C=C2\SC(=O)N(CC(=O)NC3CCS(=O)(=O)C3)C2=O)cc1 (centres undefined)	.	.	87	.	159	-10
COc1ccc(C2=CC3=C(Br)C(=O)C(C)(OC(=O)C4CCCC4)C(=O)C3=CO2)cc1 (centres undefined)	27	-44	86	.	515	42*
CC1=C(C(=O)N2CCOCC2)CC(CC(=O)NC2CCCC2)C(=O)N1CCCN1CCCC1=O (centres undefined)	.	.	101	.	.	.
COc1ccc(C2Nc3cccc4cccc(c34)N2)cc1	31	-16	89	1	196	10
O=C(CNc1ccc2ccccc2c1)N/N=C/C=C/c1cccc([N+](=O)[O-])c1	77*	13	75	-2	326	0
CCS(=O)(=O)c1nn2c(N)c(/C=C3/C=CC(=O)C(OC)=C3)c(=O)nc2s1	58*	-42	99	0	0	-33
CCS(=O)(=O)N1Cc2ccccc2CC1C(=O)OCC(=O)N(C(C)C)C(C)C (centres undefined)	70*	-25	94	0	221	3
Cc1ccc(S(=O)(=O)N2CCOCC(=O)NCCOCCNC(=O)COCC2)cc1	-7	-13	100	-3	.	.
Fc1ccc(Cn2nnnc2C(c2ccc(Cl)cc2)N2CCSCC2)cc1 (centres undefined)	11	14	.	43*	218	8
CCc1ccc(C(CC(=O)c2ccc(Cl)cc2)C(=O)O)cc1 (centres undefined)	7	96*	101	-2	177	7
SMILES	Mcl1 Noxa PPI	Mcl1 Bid PPI	Pemphigus Ab inh	Mcl-1 Bim block	T cell modulator	MCL1 BIM primary
CC1CCCN(C(=S)Nc2ccc3nc4n(c(=O)c3c2)CCCCC4)C1 (centres undefined)	5	97*	93	-3	193	9
Cc1cc(-c2nn3c(-c4ccccc4)nnc3s2)c2ccccc2n1	12	-4	97	-5	318	5
CC(=O)c1ccc(OCC(=O)N2CCN(S(=O)(=O)c3ccc(C)cc3C)CC2)cc1	.	.	92	.	308	-6
Cc1cccc(C(=O)NC(=S)NNC(=O)c2ccc(Cl)cc2)c1	88*	-91	92	1	494	-3
COc1ccc(CCNc2nc(-c3sc(N)nc3C)cs2)cc1OC	20	-34	100	-4	408	6
Cc1cccc(N2CCN(C(=O)Cc3ccc(Br)cc3)CC2)c1C	42	61*	105	-5	200	0
O=C(COC(=O)CNS(=O)(=O)c1ccc(Cl)cc1)NC1CCCCC1	.	.	96	.	.	.
COC(=O)c1cc(OC)c(OC)cc1NCC(=O)Nc1ccc(C)cc1	16	81*	111	-4	454	23
CCCOc1ccccc1OCC(=O)N1CCN(S(=O)(=O)c2ccc(Cl)cc2)CC1	.	.	111	.	428	-11
C=CCSc1nc2ccccc2c2nc(-c3ccccc3)nn12	3	-1	2.7*	-1	431	3
COc1ccc(/C=N/NC(=O)c2nn(-c3ccc(Cl)cc3)c(=O)c3c(N)scc23)cc1	57*	-17	82*	0	267	33
O=C(CCc1ccc(S(=O)(=O)N2CCOCC2)cc1)N/N=C/c1ccc(F)cc1F	9	2	119	0	172	-2
COC(CNC(=O)c1ccc2nc(-c3cccs3)c(-c3cccs3)nc2c1)OC	-22	94*	108	-1	502	-9
COc1cccc(CN2CCN(S(=O)(=O)c3ccc(Cl)s3)CC2)c1	.	.	.	.	0.0*	0
C/C(CC(=O)Nc1ccccn1)=N\NC(=O)c1ccc([N+](=O)[O-])cc1Cl	.	.	.	.	230	7
CCCn1c(=NC(=O)c2ccncc2)c(C#N)cc2c(=O)n3cccc(C)c3nc21	.	.	96	.	.	.
CC1CCN(C(=O)COC(=O)CCCN2C(=O)c3cccc4cccc(c34)C2=O)CC1	.	.	.	.	0.0*	.
COC(=O)c1cc(OC)c(OC)cc1NCC(=O)Nc1ccc(OC)c(OC)c1	-4	-69	.	-2	319	7
O=C(NC1CCCC1)C1CCCN(S(=O)(=O)c2ccc(-n3cnnn3)cc2)C1 (centres undefined)	4	-12	100	-1	188	5
O=C(COc1ccc(S(=O)(=O)N2CCCC2)cc1Cl)NC1CC1	9	95*	102	-1	953	1
O=C1c2cccc3cccc(c23)C(=O)N1/N=C/c1ccc(O)cc1O	60*	28	93	-3	348	2
CCN1/C(=C/c2ccc3cc(C)ccc3[n+]2C)Sc2ccc3sccc3c21	60*	-28	3.0*	38	.	.
CN(C)/C=N/c1nc2nccc(-c3ccccc3)n2n1	10	10	103	-2	306	1
